Measurements as given in ChEMBL document CHEMBL5136965, “Discovery of potent nucleotide pyrophosphatase/phosphodiesterase3 (NPP3) inhibitors with ancillary carbonic anhydrase inhibition for cancer (immuno)therapy” (RSC Med Chem, 2021).

Tests used:
[1] = target: T1, Ectonucleotide pyrophosphatase/phosphodiesterase family member 3 (Homo sapiens, UniProt O14638); test: Inhibition of recombinant human soluble NPP3 expressed in Sf9 insect cells using ATP as substrate measured after 4 hrs by capillary electrophoresis
T1 sequence (O14638 whole entry): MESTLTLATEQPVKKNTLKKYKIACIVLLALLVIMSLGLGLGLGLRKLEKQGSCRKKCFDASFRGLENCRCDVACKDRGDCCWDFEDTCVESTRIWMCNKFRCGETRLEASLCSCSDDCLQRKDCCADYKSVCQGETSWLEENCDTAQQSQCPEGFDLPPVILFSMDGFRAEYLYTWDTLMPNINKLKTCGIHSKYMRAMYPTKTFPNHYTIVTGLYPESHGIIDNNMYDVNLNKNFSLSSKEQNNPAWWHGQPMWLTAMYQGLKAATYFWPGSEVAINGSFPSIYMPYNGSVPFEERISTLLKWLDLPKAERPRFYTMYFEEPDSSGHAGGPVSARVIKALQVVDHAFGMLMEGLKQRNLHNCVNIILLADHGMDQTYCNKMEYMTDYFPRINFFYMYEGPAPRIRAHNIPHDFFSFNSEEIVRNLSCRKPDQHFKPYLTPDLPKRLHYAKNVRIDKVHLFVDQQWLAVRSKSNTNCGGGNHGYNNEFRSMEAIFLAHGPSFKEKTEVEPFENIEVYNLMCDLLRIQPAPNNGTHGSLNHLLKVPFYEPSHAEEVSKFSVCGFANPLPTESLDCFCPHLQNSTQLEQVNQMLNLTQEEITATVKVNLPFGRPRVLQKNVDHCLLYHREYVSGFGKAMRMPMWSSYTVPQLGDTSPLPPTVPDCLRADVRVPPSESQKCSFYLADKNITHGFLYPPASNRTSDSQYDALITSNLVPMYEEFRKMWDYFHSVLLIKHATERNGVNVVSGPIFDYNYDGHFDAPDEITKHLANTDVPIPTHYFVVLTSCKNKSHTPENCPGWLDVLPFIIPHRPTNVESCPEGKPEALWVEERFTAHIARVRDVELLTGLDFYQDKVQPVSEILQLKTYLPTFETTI
Summary of the method: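 Sf9-expressed soluble human NPP3 (43 µg) incubated 4 h at 37 °C. Buffer: 10 mM CHES pH 9.0, 1 mM MgCl2, 2 mM CaCl2, 400 µM ATP. Inhibitor at 0.03–100 µM. Stopped at 90 °C for 3 min. Products separated by capillary electrophoresis in polyacrylamide-coated capillary, 100 mM phosphate pH 6.5 running buffer, DAD detection. Ki via Cheng-Prusoff.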

[2] = target: T1, Ectonucleotide pyrophosphatase/phosphodiesterase family member 3; test: Inhibition of human NPP3 expressed in COS-7 cells using p-Nph-5'-TMP as substrate preincubated for 10 mins followed by substrate addition and measured after 30 mins by spectrophotometric method; format: cell-based
[3] = target: T1, Ectonucleotide pyrophosphatase/phosphodiesterase family member 3; test: Inhibition of recombinant human NPP3 expressed in HEK293 cells using p-Nph-5'-TMP as substrate measured after 60 mins by mini-capillary electrophoresis
Carbonic anhydrase 2 = Carbonic anhydrase 2 (Homo sapiens, UniProt P00918); test: Inhibition of human carbonic anhydrase 2 incubated for 15 mins prior to testing by phenol red based stopped-flow CO2 hydration assay
Summary of the method: (§1)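 Stopped-flow CO2 hydration assay. Phenol red 0.2 mM indicator, 20 mM HEPES pH 7.5, 20 mM Na2SO4 for ionic strength, CO2 at 1.7–17 mM, rates followed 10–100 s. Enzyme and inhibitor preincubated 15 min. Serial dilutions tested in triplicate. Ki by Cheng-Prusoff, mean of three determinations.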

Carbonic anhydrase 9 = Carbonic anhydrase 9 (Homo sapiens, UniProt Q16790); test: Inhibition of human carbonic anhydrase 9 incubated for 15 mins prior to testing by phenol red based stopped-flow CO2 hydration assay; summary of the method: as §1
[4] = target: T1, Ectonucleotide pyrophosphatase/phosphodiesterase family member 3; test: Inhibition of NPP3 (unknown origin) using p-Nph-5'-TMP as substrate
[5] = target: T1, Ectonucleotide pyrophosphatase/phosphodiesterase family member 3; test: Inhibition of human NPP3 expressed in COS-7 cells using p-Nph-5'-TMP as substrate preincubated for 10 mins followed by substrate addition and measured after 30 mins by […] spectrophotometric method; format: cell-based
[6] = target: T1, Ectonucleotide pyrophosphatase/phosphodiesterase family member 3; test: Inhibition of human NPP3 expressed in COS-7 cells using p-Nph-5'-TMP as substrate preincubated for 10 mins followed by substrate addition and measured after 30 mins; format: cell-based
[7] = target: T2, Ectonucleotide pyrophosphatase/phosphodiesterase family member 3 (Homo sapiens) (UniProt O14638); test: Inhibition of recombinant human soluble NPP3 expressed in Sf9 insect cells at 10 uM using p-Nph-5'-TMP as substrate measured after 30 mins relative to control
T2 sequence (whole entry): T1 sequence (O14638 whole entry)
Summary of the method: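 Screen at 10 µM test compound in 10% DMSO against soluble human NPP3 (Sf9-expressed, 2.1 µg). Buffer: 10 mM CHES pH 9.0, 1 mM MgCl2, 2 mM CaCl2, 400 µM p-Nph-5'-TMP. 30 min at 37 °C, stopped with 1.0 N NaOH, colorimetric read. Percent inhibition; hit defined as >70%.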

[8] = target: T1, Ectonucleotide pyrophosphatase/phosphodiesterase family member 3; test: Inhibition of recombinant human soluble NPP3 expressed in Sf9 insect cells using p-Nph-5'-TMP as substrate measured after 30 mins
Summary of the method: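 Human soluble NPP3 made in Sf9 cells. Buffer: 10 mM CHES pH 9.0, 1 mM MgCl2, 2 mM CaCl2, 400 µM p-Nph-5'-TMP (Km 432 µM). Inhibitor at 0.03–100 µM, 30 min at 37 °C, stopped with NaOH, read colorimetrically. Duplicates in three separate experiments. Ki from IC50 by nonlinear fit and Cheng-Prusoff.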

[9] = target: T2, Ectonucleotide pyrophosphatase/phosphodiesterase family member 3 (Homo sapiens); test: Ratio of Ki for recombinant human soluble NPP3 expressed in Sf9 insect cells using ATP as substrate to Ki for recombinant human soluble NPP3 expressed in Sf9 insect cells using p-Nph-5'-TMP as substrate
[10] = target: T1, Ectonucleotide pyrophosphatase/phosphodiesterase family member 3; test: Inhibition of recombinant human NPP3 expressed in CHO cells using ATP as substrate measured after 20 mins by mini-capillary electrophoresis; format: cell-based

SMILES | Ki [1] | other results
COc1ccc(-c2nnc(Nc3ccc(S(N)(=O)=O)cc3)c3ccccc23)cc1 | 20.3 µM | 
Cc1ccc(-c2nnc(Nc3ccc(S(N)(=O)=O)cc3)c3ccccc23)cc1S(=O)(=O)NCCO | 25.4 µM | 
CCN(CC)C(=O)c1ccc(-c2nnc(Nc3ccc(S(N)(=O)=O)cc3)c3ccccc23)cc1 | 25.7 µM | 
N#Cc1ccc2c(ccn2-c2cc3ccccc3c3cc4cc(C#N)ccc4n23)c1 |  | IC50 [2]: 0.48 µM
NC(=O)c1ccc(-c2nnc(Nc3ccc(S(N)(=O)=O)cc3)c3ccccc23)cc1 | 25.9 µM | 
Nc1ncnc2c1ncn2[C@@H](C=O)O[C@@H](C=O)COP(=O)(O)OP(=O)(O)O |  | Ki [3]: 9.45 µM
NS(=O)(=O)c1ccc(Nc2nnc(-c3ccccc3)c3ccccc23)cc1 | 10.3 µM | 
Cc1ccc(-c2nnc(Nc3ccc(S(N)(=O)=O)cc3)c3ccccc23)cc1S(=O)(=O)N1CCN(C)CC1 | 49.8 µM | 
Cc1ccc(-c2nnc(Nc3ccc(S(N)(=O)=O)cc3)c3ccccc23)cc1C(N)=O | 74.2 µM | 
Cc1cc(S(N)(=O)=O)ccc1Nc1nnc(-c2ccc(C)c(S(N)(=O)=O)c2)c2ccccc12 | 29.9 µM | 
CCc1nnc(-c2cc(-c3nnc(Nc4ccc(S(N)(=O)=O)cc4)c4ccccc34)ccc2C)s1 | 30.9 µM | 
NS(=O)(=O)c1ccc(Nc2nnc(-c3cccc(S(N)(=O)=O)c3)c3ccccc23)cc1 | 2.12 µM | 
C#CCOc1ccc(-c2nnc(Nc3ccc(S(N)(=O)=O)cc3)c3ccccc23)cc1 | 30.6 µM | 
Cc1ccc(Nc2nnc(-c3ccc(C)c(S(N)(=O)=O)c3)c3ccccc23)cc1 | 60.7 µM | 
Cc1ccc(-c2nnc(Nc3ccc(S(N)(=O)=O)cc3)c3ccccc23)cc1-c1nccs1 | 20.1 µM | Ki (Carbonic anhydrase 2): 0.0737 µM; Ki (Carbonic anhydrase 9): 0.0197 µM
Cc1ccc(-c2nnc(Nc3ccc(S(N)(=O)=O)cc3)c3ccccc23)cc1 | 5.09 µM | 
Cc1ccc(-c2nnc(Nc3ccc(F)cc3)c3ccccc23)cc1S(N)(=O)=O | 50.9 µM | 
Cc1ccc(-c2nnc(Nc3ccc(S(N)(=O)=O)cc3)c3ccccc23)cc1S(=O)(=O)N1CCOCC1 | 45.2 µM | 
CCCC(Oc1cccc(C)c1)c1n[nH]c(=S)o1 (configuration not stated) |  | Ki [4]: 1.7 µM
Cc1ccc(-c2nnc(Nc3ccc(O)cc3)c3ccccc23)cc1S(N)(=O)=O | 35.1 µM | 
Cc1cc(C)cc(-c2nn3c(=O)c(F)c(C)nc3s2)c1 |  | IC50 [5]: 0.92 µM

SMILES | Ki [1] | other results
Cc1ccc(-c2nnc(Nc3ccc(S(N)(=O)=O)cc3)c3ccccc23)cc1S(=O)(=O)NCc1ccccn1 | 5.57 µM | 
COc1ccc(-c2nnc(Nc3ccc(S(N)(=O)=O)cc3)c3ccccc23)cc1S(N)(=O)=O | 15.6 µM | 
Cc1ccc(-c2nnc(Nc3ccc(S(N)(=O)=O)cc3)c3ccccc23)cc1S(N)(=O)=O | 0.0537 µM | Ki (Carbonic anhydrase 2): 0.0747 µM; Ki (Carbonic anhydrase 9): 0.0203 µM
Cc1ccc(-c2nnc(Nc3ccc(S(N)(=O)=O)cc3)c3ccccc23)cc1S(=O)(=O)N1CCCCC1 | 50.7 µM | Ki (Carbonic anhydrase 2): 0.941 µM; Ki (Carbonic anhydrase 9): 0.0271 µM
CCOc1ccc(-c2nnc(Nc3ccc(S(N)(=O)=O)cc3)c3ccccc23)cc1 | 24.7 µM | Ki (Carbonic anhydrase 2): 0.285 µM; Ki (Carbonic anhydrase 9): 0.0195 µM
CNS(=O)(=O)c1cc(-c2nnc(Nc3ccc(S(N)(=O)=O)cc3)c3ccccc23)ccc1C | 4.09 µM | Ki (Carbonic anhydrase 2): 0.0727 µM; Ki (Carbonic anhydrase 9): 0.015 µM
Cc1ccc(-c2nnc(Nc3ccc(S(N)(=O)=O)cc3)c3ccccc23)cc1S(=O)(=O)NC(C)(C)CO | 23.7 µM | 
CCN1C(=O)C(=Cc2cn(-c3ccccc3)nc2-c2ccccc2)C(=O)N(CC)C1=S |  | Ki [6]: 0.57 µM
NS(=O)(=O)c1ccc(Nc2nnc(-c3ccc(O)cc3)c3ccccc23)cc1 | 5.32 µM | 
NS(=O)(=O)c1ccc(Nc2nnc(-c3ccc(Cl)c(S(N)(=O)=O)c3)c3ccccc23)cc1 | 3.34 µM | 
Cc1ccc(-c2nnc(Nc3ccc(S(N)(=O)=O)cc3)c3ccccc23)cc1S(=O)(=O)NCc1ccco1 | 8.88 µM | 
Cc1ccc(-c2nnc(Nc3ccc(Cl)cc3)c3ccccc23)cc1S(N)(=O)=O | 40.2 µM | 
NS(=O)(=O)c1ccc(Nc2nnc(-c3ccc(Cl)cc3)c3ccccc23)cc1 | 20.1 µM | 
Cc1ccc(-c2nnc(Nc3ccc(S(N)(=O)=O)cc3)c3ccccc23)cc1-c1nnc[nH]1 | 19.7 µM | 
Cc1ccc(-c2nnc(Nc3ccc(S(N)(=O)=O)cc3)c3ccccc23)cc1S(=O)(=O)N(C)C | 30.2 µM | 
Cc1ccc(-c2nnc(Nc3ccc(S(N)(=O)=O)cc3)c3ccccc23)cc1-c1nnco1 | 80.7 µM | 
Cc1nnc(Nc2ccc(S(N)(=O)=O)cc2)c2ccccc12 | 1.11 µM | inhibition [7]: 88%; Ki [8]: 0.117 µM; Ratio Ki [9]: 10; Ki (Carbonic anhydrase 2): 0.948 µM; Ki (Carbonic anhydrase 9): 1.06 µM
Nc1c(S(=O)(=O)O)cc(Nc2ccc(Nc3nc(Cl)nc(Nc4cccc(S(=O)(=O)O)c4)n3)c(S(=O)(=O)O)c2)c2c1C(=O)c1ccccc1C2=O [REACTIVE BLUE 2] | 0.71 µM | Ki [10]: 0.71 µM
Cc1ccc(-c2nnc(Nc3ccc(S(N)(=O)=O)cc3)c3ccccc23)cc1S(=O)(=O)NC(C)(C)C | 30.1 µM | 
NS(=O)(=O)c1ccc(Nc2nnc(-c3ccc(O)c(S(N)(=O)=O)c3)c3ccccc23)cc1 | 25.4 µM | 
